Reference: ChEMBL document CHEMBL1255487, “Preclinical evaluation of the antifolate QN254, 5-chloro- N'6'-(2,5-dimethoxy-benzyl)-quinazoline-2,4,6-triamine, as an antimalarial drug candidate” (Antimicrob Agents Chemother, 2010)

Columns and labels:
[1] = test system: Plasmodium berghei; assay: Antimalarial activity against Plasmodium berghei ANKA infected in NMRI mice (Mus musculus) assessed as reduction in parasitemia at 100 mg/kg, perorally administered as single dose measured on day 3 postinfection; type: functional; design: scale not given: the % may be the effect or the level left; conditions: route oral
Method in brief: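 P. berghei ANKA given intravenously to groups of 5 female NMRI mice (20–22 g): 0.2 ml of 1 × 10^8 parasitized erythrocytes/ml from a donor mouse. Oral dosing in 0.5% carboxymethyl cellulose. Parasitemia counted by microscopy. Activity is the control-minus-treated parasitemia difference, expressed as percent of untreated controls.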

[2] = test system: Plasmodium falciparum; assay: Antimalarial activity against pyrimethamine-resistant Plasmodium falciparum clinical isolate harboring S108N, N51I mutation in DHFR assessed as decrease in parasitaemia; type: functional, organism-based
Method in brief: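 P. falciparum grown in RPMI 1640 with 10% (v/v) human serum, 25 mM bicarbonate, 2 mM glutamine, 25 mM HEPES, 5 nM para-aminobenzoic acid and 23 nM folic acid. Parasites exposed to a concentration series. Read-out is [3H]hypoxanthine incorporation into nucleic acid. IC50 taken from non-linear regression of the dose–response curve.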

## COc1ccc(OC)c(CNc2ccc3nc(N)nc(N)c3c2Cl)c1
[1]
  Activity: >99.99%
[2]
  IC50: 4.48 nM
